Results from ChEMBL document CHEMBL2401736, “HCV NS5A replication complex inhibitors. Part 5: discovery of potent and pan-genotypic glycinamide cap derivatives” (Bioorg Med Chem Lett, 2013).

Columns and labels:
Rattus norvegicus = experiment: (§1) AUC (0 to 4 hrs) in rat at 5 mg/kg, po; type: ADME, organism-based, Plasma; design: time < 4 hr, dose 5 mg/kg, route oral; details: in vivo, 4 h, BLD = below limit of detection
Summary of the method: (§2)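 Rat 4 h PK screen: 2 mg/kg IV and 5 mg/kg PO, each dose as its line states. Plasma sampled 5 times (0.17, 0.5, 1, 2 and 4 h); n = 2 rats.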

[1] = system: Bovine viral diarrhea virus 1; experiment: Antiviral activity against Bovine viral diarrhea virus by luciferase assay; type: functional, organism-based
Summary of the method: (§3)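 EC50 values are means of at least two experiments, with at most threefold variation between them.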

[2] = Metabolic stability in rat liver microsomes assessed as compound remaining after 10 mins; type: ADME, Microsome; details: read-out: Stability
Summary of the method: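 Compound incubated with rat liver microsomes for 10 min; read-out is the percentage of parent remaining.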

Hepatitis C virus [3] = experiment: Antiviral activity against Hepatitis C virus genotype 1b by FRET assay; type: functional, organism-based, Hepacivirus hominis; summary of the method: as §3
[4] = Permeability of the compound across human Caco2 cells; type: ADME, cell-based; details: Caco-2, read-out: permeability
Hepatitis C virus [5] = experiment: Antiviral activity against Hepatitis C virus genotype 1a by ELISA; type: functional, organism-based, Hepacivirus hominis, subtype 1a; summary of the method: as §3
[6] = as §1; type: ADME, organism-based, Plasma; design: time < 4 hr, dose 5 mg/kg, route oral; details: plasma; summary of the method: as §2
[7] = AUC (0 to 4 hrs) in rat at 2 mg/kg, iv; type: ADME, organism-based; design: time < 4 hr, dose 2 mg/kg, route intravenous; details: plasma; summary of the method: as §2
[8] = Clearance in rat at 2 mg/kg, iv after 4 hrs; type: ADME, organism-based; design: dose 2 mg/kg, route intravenous; details: in vivo; summary of the method: as §2

Row | AUC (Rattus norvegicus) | EC50 [1] | remaining at 10 min [2] | EC50 (Hepatitis C virus [3]) | Papp [4] | EC50 (Hepatitis C virus [5]) | AUC(0-t) at 4 h [6] | AUC(0-t) at 4 h [7] | EC50 ([1]; Bovine viral diarrhea virus isolates and strains) | clearance [8] | EC50 (Hepatitis C virus [3]; Hepatitis C virus, genotype 1b) | EC50 (Hepatitis C virus [5]; Hepatitis C virus, subtype 1a) | Compound
1 | BLD | > 3330 nM | 100% | 0.152 nM | < 1.5 ×10⁻⁶ cm/s | < 4.6 nM | – | – | – | – | – | – | CN1CCN(C(C(=O)N2CCC[C@H]2C(=O)Nc2ccc(C#Cc3ccc(NC(=O)[C@@H]4CCCN4C(=O)C(c4ccccc4)N4CCN(C)CC4)cc3)cc2)c2ccccc2)CC1 (stereo in doubt; 5i.1)
2 | – | – | 100% | – | < 1.5 ×10⁻⁶ cm/s | – | 0.093 µM·h | 2.11 µM·h | > 10000 nM | 13.3 mL/min/kg | 0.005 nM | 24 nM | CC(=O)N[C@H](C(=O)N1CCC[C@H]1C(=O)Nc1ccc(C#Cc2ccc(NC(=O)[C@@H]3CCCN3C(=O)[C@@H](NC(C)=O)c3ccccc3)cc2)cc1)c1ccccc1
